According to ChEMBL document CHEMBL1130266, “Monoaryl- and bisaryldihydroxytropolones as potent inhibitors of inositol monophosphatase” (J Med Chem, 1997):

Experiment: Concentration required to inhibit the activity of inositol monophosphatase by 50%
Summary of the method: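 Human recombinant IMPase expressed in E. coli and purified to homogeneity. […] Enzyme adjusted so ≤10% substrate used. Duplicate rates at six inhibitor concentrations plus no-inhibitor control, fitted to v = V0/(1+[I]/IC50).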

| IC50 [µM] | SMILES |
| --- | --- |
| 40 | O=c1c(O)c(-c2cc3ccccc3o2)cc(-c2cc3ccccc3o2)c(O)c1O |
| > 100 | O=Cc1cccc(-c2cc(-c3cccc(C=O)c3)c(O)c(=O)c(O)c2O)c1 |
| 40 | O=c1ccc(-c2cccc(-c3nnc(-c4ccc5ccccc5c4)o3)c2)c(O)c(O)c1O |
| > 100 | O=c1ccc(-c2ccc3ccccc3c2)c(O)c(O)c1O |
| > 200 | O=c1c(O)c(-c2ccccc2F)cc(-c2ccccc2F)c(O)c1O |
| 20 | CC(=O)Nc1cccc(-c2ccc(=O)c(O)c(O)c2O)c1 |
| 10 | O=c1ccc(-c2ccc(O)cc2)c(O)c(O)c1O |
| 200 | O=c1c(O)c(-c2ccc(C(F)(F)F)cc2)cc(-c2ccc(C(F)(F)F)cc2)c(O)c1O |
| 10 | O=c1c(O)c(-c2ccc(O)cc2)cc(-c2ccc(O)cc2)c(O)c1O |
| 10 | O=c1ccc(-c2cncnc2)c(O)c(O)c1O |
| 7 | O=c1c(O)c(O)ccc(-c2cccc(O)c2O)c1O |
| 25 | O=c1c(O)c(O)ccc(-c2ccsc2)c1O |
| 10 | O=c1c(O)cccc(O)c1O |
| 130 | O=c1c(O)c(O)ccc(-c2ccc(C(F)(F)F)cc2)c1O |
| 4 | N#Cc1cccc(-c2ccc(=O)c(O)c(O)c2O)c1 |
| 20 | O=Cc1cccc(-c2ccc(O)c(O)c(=O)c2O)c1 |
| 10 | O=c1c(O)c(O)ccc(-c2cc(C(F)(F)F)cc(C(F)(F)F)c2)c1O |
| > 200 | O=c1c(O)c(-c2cccc(-c3nnc(-c4ccc5ccccc5c4)o3)c2)cc(-c2cccc(-c3nnc(-c4ccc5ccccc5c4)o3)c2)c(O)c1O |
| 20 | O=c1ccc(-c2cccc3ccccc23)c(O)c(O)c1O |

| IC50 [µM] | SMILES |
| --- | --- |
| 35 | O=c1c(O)c(-c2ccsc2)cc(-c2ccsc2)c(O)c1O |
| 200 | O=c1cccc(-c2ccccc2)c(O)c1O |
| > 200 | O=c1c(O)c(-c2cccc(C(F)(F)F)c2)cc(-c2cccc(C(F)(F)F)c2)c(O)c1O |
| 65 | O=c1ccc(-c2ccccc2F)c(O)c(O)c1O |
| 70 | O=c1c(O)c(-c2cc(C(F)(F)F)cc(C(F)(F)F)c2)cc(-c2cc(C(F)(F)F)cc(C(F)(F)F)c2)c(O)c1O |
| > 100 | O=c1c(O)c(-c2ccc3ccccc3c2)cc(-c2ccc3ccccc3c2)c(O)c1O |
| 8 | O=c1c(O)c(O)ccc(-c2cccc([N+](=O)[O-])c2)c1O |
| 7 | O=c1c(O)c(O)ccc(-c2cc3ccccc3o2)c1O |
| 10 | O=c1c(O)c(Br)cc(Br)c(O)c1O |
| 65 | CC(=O)Nc1cccc(-c2cc(-c3cccc(NC(C)=O)c3)c(=O)c(O)c(O)c2O)c1 |
| 15 | O=c1c(O)c(O)ccc(-c2cccs2)c1O |
| 30 | N#Cc1cccc(-c2cc(-c3cccc(C#N)c3)c(O)c(=O)c(O)c2O)c1 |
| > 100 | O=c1c(O)c(-c2cccc3ccccc23)cc(-c2cccc3ccccc23)c(O)c1O |
| 5 | O=c1ccc(CCCCO)c(O)c(O)c1O |
| 20 | O=c1ccc(-c2ccccc2)c(O)c(O)c1O |
| 10 | O=c1c(O)c(O)ccc(-c2cccc(C(F)(F)F)c2)c1O |
| 20 | O=c1c(O)c(-c2cccc([N+](=O)[O-])c2)cc(-c2cccc([N+](=O)[O-])c2)c(O)c1O |
| > 200 | O=c1c(O)c(O)ccc2cc(O)c(O)c(O)c12 |

| SMILES | IC50 [µM] |
| --- | --- |
| NCCc1ccc(-c2ccc(=O)c(O)c(O)c2O)cc1 | 90 |
